This note sets out measurements from ChEMBL document CHEMBL5674883, “The Heterochromatin Landscape in Migrating Cells and the Importance of H3K27me3 for Associated Transcriptome Alterations” (Cells, 2018).

What all share (type): cell-based
The target of test [1] is Histone-lysine N-methyltransferase EZH2 (Mus musculus) (UniProt Q61188). Description: Inhibition of EZH2 in mouse B16-F1 migrating cells assessed as fold change in H3K27me3-independent regulated Bnip3-mRNA expression at 3 uM measured by […] analysis relative to control cells. An outline of the steps: (§1)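 Confluent B16-F1 cells on fibronectin-coated plates were scratched at multiple sites, washed once with DMEM and left to migrate 3 h in growth medium (37 °C, 7% CO2); unscratched cells served as control. GSK343 (3 µM) was added 3 h before lysis. Poly A mRNA was sequenced (RNA-seq), with 5 replicates for untreated and 3 for treated cells. Differential expression was called by linear model with batch correction, at FDR <0.05 and fold change ≥1.3.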

For test [2] the target is unchanged. In words: Inhibition of EZH2 in mouse B16-F1 migrating cells assessed as fold change in H3K27me3-buffered regulated Lrp4-mRNA expression at 3 uM measured by […] analysis relative to control cells. An outline of the steps:
(§2)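 Confluent B16-F1 cells on fibronectin-coated plates, cultured at 37 °C and 7% CO2, were scratched at multiple sites to induce migration. They were then held 3 h in growth medium containing 3 µM GSK343, with the inhibitor added 3 h before lysis. Unscratched cells served as controls. Poly A mRNA was analysed by RNA-seq (n=3 GSK343, n=5 controls). Linear models removed batch effects, and buffered genes were those altered only under GSK343 (FDR <0.05, fold change >1.3).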

The target is the same in test [3]. Description: Inhibition of EZH2 in mouse B16-F1 migrating cells assessed as fold change in H3K27me3-buffered regulated Pygm-mRNA expression at 3 uM measured by […] analysis relative to control cells. An outline of the steps:
as §2

The target is the same in test [4]. In words: Inhibition of EZH2 in mouse B16-F1 migrating cells assessed as fold change in H3K27me3-dependent regulated Mir22hg-mRNA expression at 3 uM measured by […] analysis relative to control cells. In short, it runs like this: as §1
Test [5] has the same target. In words: Inhibition of EZH2 in mouse B16-F1 migrating cells assessed as fold change in H3K27me3-buffered regulated Tuba4a-mRNA expression at 3 uM measured by […] analysis relative to control cells. An outline of the steps:
as §1

Test [6] shares this target. Description: Inhibition of EZH2 in mouse B16-F1 migrating cells assessed as fold change in H3K27me3-buffered regulated Gulp1-mRNA expression at 3 uM measured by […] analysis relative to control cells. An outline of the steps: as §2
Test [7] shares this target. In words: Inhibition of EZH2 in mouse B16-F1 migrating cells assessed as fold change in H3K27me3-independent regulated Skil-mRNA expression at 3 uM measured by […] analysis relative to control cells. In short, it runs like this: as §1
Test [8] shares this target. Description: Inhibition of EZH2 in mouse B16-F1 migrating cells assessed as fold change in H3K27me3-buffered regulated Hunk-mRNA expression at 3 uM measured by […] analysis relative to control cells. In short, it runs like this: as §2
For test [9] the target is unchanged. Description: Inhibition of EZH2 in mouse B16-F1 migrating cells assessed as fold change in H3K27me3-buffered regulated Ccdc18-mRNA expression at 3 uM measured by […] analysis relative to control cells. In short, it runs like this:
as §2

For test [10] the target is unchanged. Description: Inhibition of EZH2 in mouse B16-F1 migrating cells assessed as fold change in H3K27me3-buffered regulated Rnf145-mRNA expression at 3 uM measured by […] analysis relative to control cells. In short, it runs like this:
as §1

For test [11] the target is unchanged. In words: Inhibition of EZH2 in mouse B16-F1 migrating cells assessed as fold change in H3K27me3-buffered regulated Tet2-mRNA expression at 3 uM measured by ChIP-seq analysis relative to control cells. An outline of the steps:
as §1

The target of test [12] is T1, RNA polymerase II (Mus musculus) (UniProt P08775+Q8CFI7+P97760+A0A3Q4L2S8+Q80UW8+P61219+P62488+Q923G2+P60898+O08740+Q63871+P62876). In words: Inhibition of RNA polymerase II in mouse B16-F1 migrating cells assessed as fold change in Lgals3-RNA stability at 0.1 mM measured by ChIP-seq analysis relative to control cells.
In test [13] the target is T1, RNA polymerase II (Mus musculus). Description: Inhibition of RNA polymerase II in mouse B16-F1 migrating cells assessed as fold change in Socs5-RNA stability at 0.1 mM measured by […] analysis relative to control cells.
Test [14] shares this target. In words: Inhibition of RNA polymerase II in mouse B16-F1 migrating cells assessed as fold change in Tk2-RNA stability at 0.1 mM measured by […] analysis relative to control cells.
Test [15] has the same target. Description: Inhibition of RNA polymerase II in mouse B16-F1 migrating cells assessed as fold change in Vegfa-RNA stability at 0.1 mM measured by […] analysis relative to control cells.
Test [16] has the same target. In words: Inhibition of RNA polymerase II in mouse B16-F1 migrating cells assessed as fold change in Mastl-RNA stability at 0.1 mM measured by ChIP-seq analysis relative to control cells.
Test [17] has the same target. Description: Inhibition of RNA polymerase II in mouse B16-F1 migrating cells assessed as fold change in Cdk5rap3-RNA stability at 0.1 mM measured by […] analysis relative to control cells. In short, it runs like this: (§3)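 Mouse B16-F1 melanoma cells grown to confluence on fibronectin in DMEM/10% FCS at 37 °C, 7% CO2. Migration induced by multiple scratches and 3 h incubation; unscratched controls. DRB 0.1 mM added 3 h before lysis. RNA from poly A-selected mRNA was sequenced (RNA-seq, three replicates per DRB group). Fold change computed for DRB-treated migrating vs DRB-treated control cells; cutoffs fold change >1.3, FDR <0.05.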

Test [18] has the same target. In words: Inhibition of RNA polymerase II in mouse B16-F1 migrating cells assessed as fold change in Nek7-RNA stability at 0.1 mM measured by ChIP-seq analysis relative to control cells.
For test [19] the target is unchanged. In words: Inhibition of RNA polymerase II in mouse B16-F1 migrating cells assessed as fold change in Ets1-RNA stability at 0.1 mM measured by […] analysis relative to control cells. An outline of the steps: as §3
Test [20] has the same target. Description: Inhibition of RNA polymerase II in mouse B16-F1 migrating cells assessed as fold change in 2310030G06Rik-RNA stability at 0.1 mM measured by […] analysis relative to control cells.
The target is the same in test [21]. In words: Inhibition of RNA polymerase II in mouse B16-F1 migrating cells assessed as fold change in Pgp-RNA stability at 0.1 mM measured by […] analysis relative to control cells.
Test [22] has the same target. In words: Inhibition of RNA polymerase II in mouse B16-F1 migrating cells assessed as fold change in Med25-RNA stability at 0.1 mM measured by ChIP-seq analysis relative to control cells.
The target is the same in test [23]. Description: Inhibition of RNA polymerase II in mouse B16-F1 migrating cells assessed as fold change in Xpo1-RNA stability at 0.1 mM measured by […] analysis relative to control cells.
Test [24] has the same target. Description: Inhibition of RNA polymerase II in mouse B16-F1 migrating cells assessed as fold change in Gtf3c4-RNA stability at 0.1 mM measured by ChIP-seq analysis relative to control cells.

Sequence of Histone-lysine N-methyltransferase EZH2 (Mus musculus) (Q61188 whole entry): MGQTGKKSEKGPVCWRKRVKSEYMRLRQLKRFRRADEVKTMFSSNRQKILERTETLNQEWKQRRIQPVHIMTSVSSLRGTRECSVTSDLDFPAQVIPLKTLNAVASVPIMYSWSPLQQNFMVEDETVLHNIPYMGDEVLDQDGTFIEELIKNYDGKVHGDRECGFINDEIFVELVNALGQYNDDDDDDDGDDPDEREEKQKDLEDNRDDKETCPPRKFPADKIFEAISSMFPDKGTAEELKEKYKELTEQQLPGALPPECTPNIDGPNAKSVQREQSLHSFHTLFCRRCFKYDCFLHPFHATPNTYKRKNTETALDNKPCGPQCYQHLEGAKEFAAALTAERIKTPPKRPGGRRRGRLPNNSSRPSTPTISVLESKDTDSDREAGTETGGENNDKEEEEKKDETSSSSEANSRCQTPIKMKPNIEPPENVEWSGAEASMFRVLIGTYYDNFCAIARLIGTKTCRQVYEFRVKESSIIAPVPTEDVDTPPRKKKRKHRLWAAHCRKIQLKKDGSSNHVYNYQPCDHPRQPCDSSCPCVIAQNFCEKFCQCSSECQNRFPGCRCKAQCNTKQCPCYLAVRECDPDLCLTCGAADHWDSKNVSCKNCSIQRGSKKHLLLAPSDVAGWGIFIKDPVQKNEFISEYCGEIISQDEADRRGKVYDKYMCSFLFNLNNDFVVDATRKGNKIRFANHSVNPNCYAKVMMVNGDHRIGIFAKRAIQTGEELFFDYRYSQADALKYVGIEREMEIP

As for `CCCc1cc(C)[nH]c(=O)c1CNC(=O)c1cc(-c2ccnc(N3CCN(C)CC3)c2)cc2c1cnn2C(C)C`, the log2FC is 0.68 in [1]; -0.39 in test [2]; 0.85 in [3]; 0.05 in test [4]; 0.42 in test [5]; -0.44 in [6]. Further, the log2FC is 0.42 in test [7]; -0.5 in test [8]; -0.87 in test [9]; -0.49 in test [10]; -0.48 in test [11].

Take `OC[C@H]1O[C@@H](n2cnc3cc(Cl)c(Cl)cc32)[C@H](O)[C@@H]1O`: the log2FC in [12] is 0.95; in test [13] it was -0.48; in [14], 0.79; in test [15] it was 0.67; in test [16], -0.74; in [17] it was 0.49. Also, the log2FC in test [18] is -0.66; in [19], -0.65; in test [20] it was -0.91; in test [21], 0.82; in test [22], 0.42; in test [23], -0.58. In addition, in [24], the log2FC was -0.54.
